PfG6PD inh: PfG6PD (Plasmodium falciparum) enzyme inhibition; PfGluPho enzyme, NADPH resazurin-diaphorase fluorescence; inhibition, % at 20 µM; actives 0.78% (n = 350,000); AID 504690;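 active = inhibition reaching at least a set limit at 20 µM in the primary screen, cut at about 59% in these data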;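 note: 0% = DMSO wells with substrate and 100% = DMSO wells lacking glucose-6-phosphate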
MC4R ag barr: activates human MC4R beta-arrestin recruitment; P32245; U2OS MC4R beta-arrestin complementation, luminescence; percent of melanotan II response, DMSO zero; activation, % at 8.9 µM; actives 0.98% (n = 360,000); AID 540308;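 active = activation above a per-plate cutoff, the mean activation of sample wells on that plate plus 3 SD, cut at about 8% in these data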
Beta2AR agonist: agonists of human beta-2 adrenergic receptor inducing internalization; P07550; Am2.2-beta2AR cells, FAP receptor internalization, flow cytometry; response, % (test concentration not listed); actives 0.43% (n = 340,000); AID 504454;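 active = response above a set limit, near 3 SD of response in nonfluorescent compounds, cut at about 42% in these data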
Target sequence (P07550 whole entry, looked up): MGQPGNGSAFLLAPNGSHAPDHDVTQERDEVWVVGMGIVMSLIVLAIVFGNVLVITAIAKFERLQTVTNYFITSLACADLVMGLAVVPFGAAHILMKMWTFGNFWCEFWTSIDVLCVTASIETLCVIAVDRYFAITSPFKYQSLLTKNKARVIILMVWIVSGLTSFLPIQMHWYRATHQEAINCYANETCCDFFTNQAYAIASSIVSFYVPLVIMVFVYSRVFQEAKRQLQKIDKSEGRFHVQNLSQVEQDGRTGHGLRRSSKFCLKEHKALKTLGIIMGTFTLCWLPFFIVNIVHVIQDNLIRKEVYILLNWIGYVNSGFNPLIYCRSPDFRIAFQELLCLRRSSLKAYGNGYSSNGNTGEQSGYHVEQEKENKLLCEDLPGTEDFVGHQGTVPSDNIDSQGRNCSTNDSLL
ABHD5 PLIN5 PPI: inhibitors of human ABHD5-perilipin-5 interaction | Q00G26+Q8WTS1 | Split G. princeps luciferase complementation, luminescence, 4 h | inhibition, % at 4 µM | actives 0.78% (n = 360,000);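 active = inhibition above the mean inhibition across every tested compound plus 3 SD, cut at about 22% in these data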;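 note: 0% = DMSO only wells and the 100% control is not disclosed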
MC4R antagonist: human MC4R antagonism in cAMP assay. inhibition, % at 6.5 µM. AID 540295. actives 0.48% (n = 360,000). MC4R-expressing cells, MTII-stimulated cAMP, LANCE TR-FRET;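 active = inhibition above its plate's cutoff, the mean of tested wells on that plate plus 3 SD, cut at about 29% in these data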;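 note: 0% = Melanotan II alone and 100% = Melanotan II plus saturating MCL0020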
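Assay system: U2OS cells stably expressing human melanocortin 4 receptor (MC4R) / Dosing: 6.5 µM / Timing: compound 30 min, challenge 1 h, detection 1 h / Measured by: Eu-cAMP/anti-cAMP TR-FRET, emission 671 nm / Replicates: singlicate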
* = called active by the depositor; · = not tested or not shown; ! = a repeat was not active. The list is not random: actives were taken first. Their share in the collection is about 3%.

SMILES	PfG6PD inh	MC4R ag barr	Beta2AR agonist	ABHD5 PLIN5 PPI	MC4R antagonist
CCCCCCN(C(=O)CCl)c1ccccc1	-3.7	18.3*	14.5	12.1	8.0
Cc1ccc(-c2nc(C(=O)NCC3CCCO3)cc3c2[nH]c2ccccc23)cc1 (centres undefined)	39.6	1.9	0.1	-6.5	15.1
COc1cc(C(=O)N/N=C/c2ccc(OC(=O)c3ccccc3Cl)c(OC)c2)ccc1O	28.3	11.4*	15.3	-1.3	5.7
Cc1ccc(Cn2c(Sc3ncccn3)nc3c2c(=O)[nH]c(=O)n3C)cc1	19.4	-1.4	-4.9	-5.1	-7.0
Cc1nnn(-c2nonc2N)c1C(=O)N/N=C/c1cccc2ccccc12	6.7	-1.4	11.6	0.3	-8.3
COc1ccc2nc(C)cc(N/N=C/c3ccc(F)cc3)c2c1	13.7	9.2*	25.8	8.9	8.6
CCN(CC(=O)NC1CCS(=O)(=O)C1)S(=O)(=O)c1ccc(Br)cc1 (centres undefined)	0.2	-0.9	-3.2	-10.5	9.0
Cc1ccc(CNC(=O)CSc2c3c(nc4ccc(Cl)cc24)CCCC3)o1	12.4	-2.5	2.9	16.8	15.9
C=CCn1c(SCC(=O)Nc2ccc(-c3nc4ccc(C)cc4s3)cc2)nnc1-c1ccccc1	-2.8	38.4*	1.5	-6.2	-11.9
COc1ccccc1C(=O)NC(CCSC)C(=O)OCC(=O)N1CCN(S(=O)(=O)c2ccc(C)cc2)CC1 (centres undefined)	3.0	-1.2	-8.7	-3.2	5.8
COc1cc(OC)cc(-c2nc(-c3ccccc3OC)no2)c1	1.9	-1.3	1.5	5.9	-1.2
c1cc(SSc2ccncc2)ccn1	64.6*	-1.0	-8.3	-18.3	4.6
Cc1c(Cl)cccc1NC(=O)c1cc(-c2ccccc2O)n[nH]1	-14.8	9.3*	22.2	-9.0	-5.0
COc1ccccc1N1CCN(S(=O)(=O)c2cn(C)nc2C)CC1	-4.1	0.2	-5.2	2.1	-2.7
COc1cc(NC(=O)c2cc3ccccc3o2)c(OC)cc1Br	10.3	19.8*	1.1	2.2	2.5
Cc1ccc2nc(Cl)cc(=O)n2c1	12.2	1.0	-6.2	-6.9	6.5
CCOC(=O)C1=C(Cc2ccc(Cl)cc2)C(=O)c2ccccc2C1=O	94.5*	6.6	-335.1	42.0*	25.4
Cn1c(/C=C/c2ccc(Cl)cc2)c([N+](=O)[O-])c(=O)n(C)c1=O	-6.5	-1.3	4.4	22.0*	-6.1
O=C(c1ccco1)N1CCN(C(=O)c2cn(-c3ccccc3)nc2-c2ccccc2)CC1	10.5	-3.3	-18.4	1.7	-0.5
Oc1ccccc1/C=N/n1c2ccccc2c2ccccc21	0.2	9.2*	-8.1	8.8	-4.4
Cc1ccc(O)c(C(=O)CC(=O)c2ccc(C(C)(C)C)cc2)c1	-21.8	12.3*	-0.3	5.5	1.5
COc1ccccc1C(=O)Nc1cc(Cl)ccc1O	34.9	-1.3	-6.9	5.3	-0.8
CCc1ccc(Nc2nc(N)nc(CSc3nnnn3-c3ccccc3)n2)cc1	12.8	8.5*	-7.8	8.8	-10.8
CC(C)c1ccc(OCC(O)CN2CCN(c3ccccc3)CC2)cc1 (centres undefined)	6.1	8.9*!	-12.6	-3.7	-4.2
CNC(=S)NCC(O)c1ccc([N+](=O)[O-])cc1 (centres undefined)	0.8	-1.0	0.6	-6.3	-2.3
SMILES	PfG6PD inh	MC4R ag barr	Beta2AR agonist	ABHD5 PLIN5 PPI	MC4R antagonist
Cc1ccc(-c2nnc(-c3cccc4ccccc34)o2)cc1	5.2	0.3	-4.2	4.7	3.5
O=C(N/N=C/c1ccc(OC(=O)c2ccc3c(c2)OCO3)cc1)c1cncc(Br)c1	-4.9	1.6	51.6*	8.9	13.5
O=C(CNC(=O)c1cccc([N+](=O)[O-])c1)NC1CCCc2ccccc21 (centres undefined)	-3.4	-3.9	-7.0	-4.4	9.0
CC(C)=CCC/C(C)=C/C=N/NC(=O)c1cccc([N+](=O)[O-])c1	-3.9	-0.3	1.1	-1.7	6.5
O=C(NC1CCc2ccccc21)c1cc(COc2ccc(F)cc2F)on1 (centres undefined)	12.5	-2.0	-2.4	-4.3	-0.9
O=C(/C=C/c1ccco1)NCCc1ccccc1	12.1	0.0	-0.9	9.4	-7.6
Cc1ccc(NC(=O)C(=O)NC(C)C2COc3ccccc3O2)cc1 (centres undefined)	-3.5	10.9*	-4.1	-7.5	-3.2
CC(=O)Nc1ccccc1C	-11.6	0.3	4.7	-9.1	5.2

Source: PubChem BioAssay
